Rows were chosen to be rich in hits. Some 1.8% of all compounds tested hit in one or more screens of this group.
EBI2 block: antagonists of human EBI2 receptor | P32249 | inhibition, % at 5 µM | AID 651636 | EBI2 beta-arrestin recruitment, luminescence, 7a,25-OHC stimulated | 360,000 compounds, 0.81% hits; in the data active means inhibition above about 38%;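 further: enzyme fragment complementation signal reports receptor beta-arrestin coupling in cells; 0% = agonist plus DMSO wells and 100% = wells without agonist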
APJ ag: APJ receptor agonism | AID 2520 | P35414 | activation, % at 20 µM | 330,000 compounds, 0.11% hits | CHO-K1 APJ PathHunter beta-arrestin, luminescence; 0% DMSO wells, 100% apelin;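 active means activation more than six SD over the plate average, tested at 20 µM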;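 further: 0% = DMSO alone and 100% = apelin-13 at 10 nM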
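Material: engineered CHO-K1 APJ arrestin reporter cells; amount: 1000 CHO-K1 reporter cells seeded per well; incubation: compound stimulation 90 min at 25 °C, detection 60 min; signal: luminescent beta-gal fragment complementation, chemiluminescent substrate; read-out basis: APJ agonist activity; controls: DMSO-only wells as negative, 10 nM Apelin-13 as positive control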
CXCR6 inh: blocks human CXCR6 beta-arrestin recruitment; inhibition, % at 20 µM; O00574; CHO-K1 PathHunter CXCR6 beta-arrestin, luminescence; 360,000 compounds, 0.36% hits; in the data active means inhibition above about 34%, passing the limit was not always enough;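 further: antagonist mode with CXCL16 agonist at 10 nM final; 0% = 10 nM CXCL16 with DMSO and 100% = unstimulated wells without agonist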
CCR6 antagonist: blocks CCL20-driven beta-arrestin recruitment at human CCR6 | CHO-K1 CCR6 PathHunter beta-arrestin, luminescence, CCL20-stimulated | P51684 | 340,000 compounds, 0.49% hits | inhibition, % at 20 µM;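 active means compounds whose inhibition of the agonist-driven luminescence signal at 20 µM reaches about 50%, limit read from the data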;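 further: cells stimulated with CCL20 at 14 nM final; plate controls were DMSO with CCL20 for no effect and DMSO without agonist for full effect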
B2AR ag: activates human beta-2 adrenergic receptor causing internalization | response, % (concentration not given with the values) | P07550 | Am2.2-beta2AR cells, FAP receptor internalization, flow cytometry | 340,000 compounds, 0.43% hits;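 active means response above a set limit, near 3 SD of response in nonfluorescent compounds, cut at about 42% in these data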
Target sequence (P07550 whole entry, looked up): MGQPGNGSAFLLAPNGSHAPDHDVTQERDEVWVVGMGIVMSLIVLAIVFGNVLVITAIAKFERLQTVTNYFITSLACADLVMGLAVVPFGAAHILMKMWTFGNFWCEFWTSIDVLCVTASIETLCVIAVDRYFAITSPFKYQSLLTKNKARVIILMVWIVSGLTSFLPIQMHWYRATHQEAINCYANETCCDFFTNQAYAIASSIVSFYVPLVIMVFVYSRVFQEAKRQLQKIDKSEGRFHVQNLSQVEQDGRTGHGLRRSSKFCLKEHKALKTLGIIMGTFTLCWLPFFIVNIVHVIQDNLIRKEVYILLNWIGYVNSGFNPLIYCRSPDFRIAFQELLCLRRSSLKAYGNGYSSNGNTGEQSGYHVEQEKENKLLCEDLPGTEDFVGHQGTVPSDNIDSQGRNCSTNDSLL
APJ antag: antagonists of human APJ apelin receptor; 330,000 compounds, 0.32% hits; CHO-K1 APJ beta-arrestin complementation, luminescence; inhibition, % at 20 µM; P35414; AID 2521;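 active means inhibition above about 40% at 20 µM, limit read from the data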;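 further: cells challenged with 10 nM apelin-13 agonist together with compound; plate controls were apelin-13 plus DMSO wells for no effect and DMSO wells lacking apelin-13 for full effect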
APJ antag confirm: confirmation of human APJ apelin receptor antagonists; shares compounds with APJ antag; APJ beta-arrestin recruitment, luminescence, antagonist mode; inhibition, % at 20 µM; 950 compounds, 66% hits; AID 2766; in the data active means inhibition above about 50%
Beta2AR ag CP1: activates human beta-2 adrenergic receptor. shares compounds with B2AR ag. Am2.2-beta2AR cells, FAP surface receptor, flow cytometry; active compounds read low. percent response (surface receptor), % at 10 µM. 1,100 compounds, 25% hits;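 active means surface receptor percent response at or below 58%, roughly 3 SD from nonfluorescent compounds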
FAP fluor counter: counter-screen for beta-2AR agonists: fluorescence in Am2.2 cells. shares compounds with B2AR ag. FAP fluorogen flow cytometry, fluorescence counterscreen; active compounds read low. calls only at 10 µM. 1,100 tested, under 10 active. AID 588765;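 active means percent response below a set limit in fluorescence channel 1 and below 50% in channel 8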
CXCR6 antag conf: CXCR6 antagonism confirmation, single concentration. shares compounds with CXCR6 inh. CHO-K1 CXCR6 PathHunter beta-arrestin, luminescence. inhibition, % at 20 µM. 700 compounds, 65% hits. AID 602409;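 active means mean inhibition over four retests above 40%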;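 further: receptor stimulated with 10 nM CXCL16 agonist; beta-galactosidase fragment complementation upon beta-arrestin recruitment to receptor; plate controls were CXCL16 plus DMSO for no effect and DMSO without CXCL16 for full effect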
* hit, by the source's call; i = inactive; . = no result given.

SMILES	EBI2 block	APJ ag	CXCR6 inh	CCR6 antagonist	B2AR ag	APJ antag	APJ antag confirm	CXCR6 antag conf	others
COC(=O)c1ccccc1NC(=O)COc1ccc(S(=O)(=O)N2CCCC2)cc1C	12	-4	3	14	5	-3	.	.	Beta2AR ag CP1=99;FAP fluor counter=i
Cc1ccc2nc(-c3cccc(SC4CCCCC4)c3)c(NC3CCCCC3)n2c1	31	-1	17	34	34	4	.	.
O=C(CCN1C(=O)C2C3CC(C(Br)C3Br)C2C1=O)OCC(=O)c1cccc([N+](=O)[O-])c1 (centres undefined)	12	-13	28	55*	6	59*	100*	.
O=S(=O)(Nc1cccc2cccnc12)c1ccccc1	62*	-15	69*	90*	46*	89*	72*	.	Beta2AR ag CP1=90;FAP fluor counter=i
COc1cccc(NC(=O)C(c2ccccc2)N2CCN(CC(=O)N3CCOCC3)CC2)c1 (centres undefined)	-3	-5	9	7	-6	1	.	.
O=C1c2ccccc2C(c2nnnn2Cc2ccccc2)N1C1CC1 (centres undefined)	-5	.	4	.	.	.	.	.
COCc1c(C(=O)NCc2ccccc2CN2CCCC2)oc2ccccc12	6	-3	4	17	1	9	.	.
O=C(Nc1ccc(C(=O)N2CCCC2)cc1)c1cc(F)c(F)cc1Cl	1	.	0	.	.	.	.	.
NC(=O)c1sc2nc3c(c(-c4ccc(Cl)cc4)c2c1N)CCCC3	25	-9	4	14	5	52*	18	.
COC(=O)c1ccccc1-c1c2ccc(=N)cc-2oc2cc(N)ccc12	21	-9	45*	67*	.	49*	75*	62*
CCN(C(=O)Cn1cnc2c1c(=O)n(C)c(=O)n2C)C1CCS(=O)(=O)C1 (centres undefined)	-13	-3	-8	6	3	6	.	.
O=C(NC(=S)Nc1ccccc1O)c1cccnc1	6	-8	42*	59*	7	47*	48	43*
Cc1ccc(OCC(=O)OCC(=O)c2cccc([N+](=O)[O-])c2)cc1C	24	-19	39	51*	3	57*	55*	.
COc1ccccc1N(CC(=O)NCCSCc1ccc(C)cc1)S(=O)(=O)c1ccccc1	38	2	8	8	14	-24	.	.
O=C(Nc1ccc(F)cc1)c1nc(S(=O)(=O)Cc2ccccc2)ncc1Cl	42	-6	62*	78*	7	40*	84*	67*
CCCN1CCN(CCCNC(=O)Cn2nc(C)n3c(cc4cc(F)ccc43)c2=O)CC1	0	-4	6	5	-3	-4	.	.
CCC1CCCCN1CC(=O)Nc1cc(C)nn1-c1nc(C)cc(C)n1 (centres undefined)	-2	-4	8	8	-13	19	.	.	Beta2AR ag CP1=123;FAP fluor counter=i
Fc1ccc(-[n+]2nc(Nc3ccccc3)sc2-c2c(Cl)cccc2Cl)cc1	6	16	-1	13	-2	9	.	.
O=C(/C=C/c1ccccc1)N1CCOCC1	22	-3	-4	3	-1	20	.	.
COc1ccc(C(C)=O)c(OCC(=O)NCCC2=CCCCC2)c1	2	.	-5	.	.	.	.	.
Cc1ccc(/C(=N/Nc2ncnc3ccccc23)C(=O)O)cc1	-3	3	0	-4	2	0	.	.	Beta2AR ag CP1=94;FAP fluor counter=i
COc1cc(/C=C/c2ccc3cccc(OC)c3n2)c(OC(C)=O)c([N+](=O)[O-])c1	29	-8	41*	53*	13	45*	75*	44*
CCC(C)c1ccc(O)c(NC(=S)NC(=O)c2cccnc2)c1 (centres undefined)	19	-12	74*	87*	-5	67*	131*	70*
COC(=O)[C@H](CC(C)C)NC(=O)CC[C@H]1O[C@@H](n2cc(C)c(=O)[nH]c2=O)C[C@@H]1O	-10	.	-12	.	.	.	.	.
CCn1c(=O)cc(NC2=NCC(C)CN2c2cccc(Cl)c2)n(C)c1=O (centres undefined)	33	-10	57*	66*	-15	62*	110*	59*
SMILES	EBI2 block	APJ ag	CXCR6 inh	CCR6 antagonist	B2AR ag	APJ antag	APJ antag confirm	CXCR6 antag conf	others
CC1=NN(c2ccccc2)C(=O)/C1=C/C=C/C=C/N(C)C	10	-8	49*	58*	-1	65*	91*	.
COCC1CCCN(C(=O)c2ccc3oc(Cc4ccc(Cl)cc4)nc3c2)C1 (centres undefined)	-1	-9	5	12	3	-2	.	.
O=C(NC(O)C(=O)c1ccccc1)c1cccs1 (centres undefined)	-2	-11	21	41	4	48*	25	.
CC(=O)N1N=C(c2cccs2)CC1c1cccc([N+](=O)[O-])c1 (centres undefined)	25	-8	50*	62*	-17	53*	52*	54*
COC1=C(N)C(=O)c2nc(C)ccc2C1=O	-40	.	-16	-13	1	.	.	.
COc1cc(/C=C/[N+](=O)[O-])ccc1OC(=O)c1cc2ccccc2oc1=O	-8	-2	76*	29	54*	46*	91*	69*
N#Cc1c([N+](=O)[O-])cc([N+](=O)[O-])cc1S(=O)(=O)Cc1ccccc1	6	-1	95*	106*	94*	64*	61*	87*
COc1ccccc1/C=C/C(=O)N1CCN(S(=O)(=O)c2cccs2)CC1	33	-1	3	2	-4	-2	.	.
CCOc1cc(/C=C2/SC(=S)N(CC3CCCO3)C2=O)ccc1O (centres undefined)	9	-7	51*	67*	-76	48*	101*	.
CCn1c(NC)cc(=O)n(C)c1=O	0	3	-4	2	10	-5	.	.
CCn1c(COc2ccccc2)nnc1SCc1ccc(C#N)cc1	1	-1	-6	12	0	14	.	.
COC(=O)CSc1[nH]c2ccc(Br)cc2c1[N+](=O)[O-]	18	-7	41*	61*	1	41*	55*	46*
CN1/C(=C\C=C2/SC(=S)N(CC(=O)O)C2=O)C(C)(C)c2ccccc21	0	-11	45*	59*	-94	51*	93*	.

Screening results: PubChem BioAssay, several laboratories
